Where “and” joins values, the source holds several entries; their conditions need not be identical. Equal entries are not always repeated. Entries after “also recorded” stand apart in the source; their conditions may differ.
What was measured:
[1] = tested on: dialyzed serum proteins; assay: Protein binding assay; type: in vitro ADME; conditions: rapid equilibrium dialysis, dialyzed fetal bovine serum, UV 282 nm
[2] = tested on: NFκB-bla Raw 264.7 cells; assay: In vitro NFkB activation using NFκB-bla Raw 264.7 cells; type: cell-based, murine; conditions: Mus musculus, RAW264.7, 16 h; for EC50: read-out: EC50 NFkB-RAW; for maximal fold induction: read-out: Imax NFkB-RAW (RR)
Outline: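 NFκB-bla RAW 264.7 cells at 5×10^4 per well in OptiMEM with 0.5% dialyzed FBS, 0.1 mM non-essential amino acids, 1 mM pyruvate, 10 mM HEPES pH 7.3 and penicillin/streptomycin. Test compound came from 10 or 50 mM DMSO stocks, was serially diluted in DMSO, then in medium.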

[3] = tested on: murine primary BMDM; assay: In vitro cytokine induction in bone marrow derived macrophages; type: cell-based, mouse (C57BL/6); conditions: for EC50: Mus musculus, BMDM, 18 h, read-out: EC50 BMDM; for Imax BMDM (IL-6 ng/ml): maximum level of IL-6 induction, 18 hours
Outline: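 Bone marrow-derived macrophages from C57BL/6 mice at 5×10^4 cells per well. Cells were given serially diluted test compound, from 50–100 mM DMSO stocks, for 18 h at 37°C, 5% CO2. Supernatant IL-6 was measured by ELISA, detection limit 15 pg/mL. Curves were fitted by nonlinear regression to give EC50 and maximal IL-6 induction. Representative of two independent experiments.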

[4] = tested on: human B cells; assay: Human B cell proliferation; type: cell-based; conditions: human PBMC, four days
Outline: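 Human PBMC from blood-bank buffy coats, from three donors. Cells were labelled with 10 μM CFSE in saline for 10 min, washed, then exposed to 1 or 10 μM test compound for four days. Cells were surface-stained for CD19. Proliferation of the CD19-gated B cells was scored by flow cytometry as CFSE dilution. Representative of two independent experiments.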

[5] = Pharmacokinetic; type: in vivo, mouse (C57BL/6); conditions: for AUC: C57BL/6, mouse, iv, 500 nmol
[6] = tested on: human PBMC; assay: Cytokine induction by human PBMC; type: cell-based; conditions: 1 or 10 μM, 18 hours
[7] = tested on: C57BL/6 mice; assay: Pharmacodynamic; type: in vivo, mouse (C57BL/6); conditions: 200 nmol i.v., all time points analyzed
Outline: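 Female C57BL/6 mice, 5 per group, received 200 nmol test compound intravenously. Sera were collected 2, 4, 6, 24 and 48 h after injection and held at −20°C. IL-6 and TNF-α were measured by Luminex bead assay, with detection limits of 5 and 10 pg/mL. Means ± SEM of five mice were compared with vehicle and unconjugated ligand by one-way ANOVA with Bonferroni post hoc test.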

[8] = Solubility study in deionized water; conditions: for Water Solubility: saturated solution in deionized water, osmometer
[9] = Protein binding assay; type: in vitro ADME; conditions: bovine, dialyzed fetal bovine serum

Row | SMILES | Protein Binding (%) [1] [%] | EC50 [2] [µM] | maximal fold induction [2] | EC50 [3] [µM] | Imax BMDM (IL-6 ng/ml) [3] [ng/mL] | B cell proliferation ([4]; 1 and 10 μM, three donors) | AUC ([5]; serum) [µM·h] | Maximum serum concentration compared to 1V136 ([5]; C57BL/6 mice, i.v. 500 nmol) | Cytokine induction (IL-6, TNF-α) in human PBMC (in words) [6] | Serum cytokine levels (IL-6, TNF-α) compared to 1V136 [7] | Water Solubility [8] | fraction unbound [9] | B cell proliferation ([4]; 1 μM) | AUC ([5]; in vivo) [µM·h] | Water solubility (in words) ([8]; deionized water)
1 | COCCOc1nc(N)c2nc(O)n(Cc3ccc(C(=O)NCCOCCOCCOCCOCCOCCOCCOCCOCCOCCOCCOCCOCCOCCOCCOCCOCCOCCOCCOCCN)cc3)c2n1 [Compound 3, 4-((6-amino-8-hydroxy-2-(2-methoxyethoxy)-9H-purin-9-yl)methyl)-N-(59-amino-3,6,9,12,15,18,21,24,27,30,33,36,39,42,45,48,51,54,57-nonadecaoxanonapentacontyl)benzamide] | 79.5 ± 1.35 | 0.9 ± 0.29 | 3.58 ± 0.58 | 1.79 ± 0.77 | 4.10 ± 1.33 | induced B cell proliferation only at 10 μM | 41.4 | significantly higher maximum serum concentrations |  |  |  |  |  |  | 
2 | COCCOc1nc(N)c2nc(O)n(Cc3ccc(C(=O)NCCOCCOCCOCCOCCOCCOCCN)cc3)c2n1 [Compound 1c, 4-((6-amino-8-hydroxy-2-(2-methoxyethoxy)-9H-purin-9-yl)methyl)-N-(20-amino-3,6,9,12,15,18-hexaoxaicosyl)benzamide] | 51.3 ±6.4 | 1.19 ± 0.2 | 3.27 ± 0.39 | 3.9 ± 1.06 | 5.19 ± 1.96 |  |  |  | higher potencies than the corresponding compounds with carboxyl-terminals | significantly less cytokine levels; also recorded: minimum induction of proinflammatory cytokines |  |  |  |  | 
3 | COCCOc1nc(N)c2nc(O)n(Cc3ccc(C(=O)NCCOCCOCCOCCOCCOCCOCCN=[N+]=[N-])cc3)c2n1 [Compound 1a, 4-((6-amino-8-hydroxy-2-(2-methoxyethoxy)-9H-purin-9-yl)methyl)-N-(20-azido-3,6,9,12,15,18-hexaoxaicosyl)benzamide] |  | 4.13 ± 0.97 | 2.9 ± 0.06 | 8.18 ± 1.91 | 2.60 ± 0.49 |  |  |  |  | minimum induction of proinflammatory cytokines |  |  |  |  | 
4 | COCCOc1nc(N)c2nc(O)n(Cc3ccc(C(=O)NCCOCCOCCOCCOCCOCCOCCOCCOCCOCCOCCn4cc(CCC(=O)O)nn4)cc3)c2n1 [Compound 2b, 3-(1-(1-(4-((6-amino-8-hydroxy-2-(2-methoxyethoxy)-9H-purin-9-yl)methyl)phenyl)-1-oxo-5,8,11,14,17,20,23,26,29,32-decaoxa-2-azatetratriacontan-34-yl)-1H-1,2,3-triazol-4-yl)propanoic acid] |  | 2.67 ± 0.75 | 3.15 ± 0.23 | 4.42 ± 1.18 | 2.79 ± 0.47 | minimally induced proliferation; also recorded: undetectable |  |  |  | significantly less cytokine levels; also recorded: minimum induction of proinflammatory cytokines |  |  |  |  | 
5 | COCCOc1nc(N)c2[nH]c(=O)n(Cc3ccc(C(=O)O)cc3)c2n1 [Compound 1V209, 4-{[6-Amino-2-(2-methoxyethoxy)-8-oxo-7H-purin-9(8H)-yl]methyl}benzoic Acid] |  |  |  |  |  |  |  |  |  |  | 35 ±1 mOsm/kg |  |  |  | 
6 | COCCOc1nc(N)c2nc(O)n(Cc3ccc(C(=O)NCCOCCOCCOCCOCCOCCOCCn4cc(CCC(=O)O)nn4)cc3)c2n1 [Compound 1b, 3-(1-(1-(4-((6-amino-8-hydroxy-2-(2-methoxyethoxy)-9H-purin-9-yl)methyl)phenyl)-1-oxo-5,8,11,14,17,20-hexaoxa-2-azadocosan-22-yl)-1H-1,2,3-triazol-4-yl)propanoic acid] |  | 4.99 ± 0.7 | 3.04 ± 0.23 | 10.6 ± 1.74 | 2.46 ± 0.36 | minimally induced proliferation; also recorded: undetectable | 5.93 |  |  | significantly less cytokine levels; also recorded: minimum induction of proinflammatory cytokines | 240 mOsm/kg and 240 ± 10 mOsm/kg |  |  |  | 
7 | COCCOc1nc(N)c2nc(O)n(Cc3ccc(C(=O)NCCOCCOCCOCCOCCOCCOCCOCCOCCOCCOCCN=[N+]=[N-])cc3)c2n1 [Compound 2a, 4-((6-amino-8-hydroxy-2-(2-methoxyethoxy)-9H-purin-9-yl)methyl)-N-(32-azido-3,6,9,12,15,18,21,24,27,30-decaoxadotriacontyl)benzamide] |  | 5.91 ± 1.33 | 3.55 ± 0.14 | 6.93 ± 3.54 | 2.72 ± 0.34 |  |  |  |  | minimum induction of proinflammatory cytokines |  |  |  |  | 
8 | COCCOc1nc(N)c2nc(O)n(Cc3ccc(C(=O)NCCOCCOCCOCCOCCOCCOCCOCCOCCOCCOCCN)cc3)c2n1 [Compound 2c, 4-((6-amino-8-hydroxy-2-(2-methoxyethoxy)-9H-purin-9-yl)methyl)-N-(32-amino-3,6,9,12,15,18,21,24,27,30-decaoxadotriacontyl)benzamide] | 57.6 ± 1.2 | 1.16 ± 0.39 | 3.23 ± 0.27 | 2.24 ± 0.33 | 2.89 ± 0.49 |  |  |  | higher potencies than the corresponding compounds with carboxyl-terminals | minimum induction of proinflammatory cytokines |  |  |  |  | 
9 | COCCOc1nc(N)c2nc(O)n(Cc3ccccc3)c2n1 [Compound 1V136, 9-benzyl-8-hydroxy-2-(2-methoxyethoxy) adenine, reference compound] |  | 0.08 ± 0.01 | 3.56 ± 0.38 | 0.36 ± 0.09 | 3.32 ± 0.54 |  |  |  |  |  |  | 0.332 | induced strong B cell proliferation | 1.62 | highly insoluble in aqueous solution

Source: article PMC3063487 (Bioconjugate chemistry, 2011)
